# High-throughput results: PubChem, The Scripps Research Institute Molecular Screening Center
# 5HT1E ag – 5-HT1E (human) receptor agonism; activation, % at 6 µM; AID 574; CHO 5-HT1E Ga15 NFAT-bla reporter, FRET; 0% DMSO wells, 100% control agonist wells; P28566; 0.69% of 65,000 active;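 active = activation above a set limit, the screen-wide mean activation plus 3 SD, cut at about 8.5% in these data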
# Jurkat viability – cytotoxicity toward Jurkat cells | Jurkat E6.1 viability, ATP luminescence, 48 h | inhibition, % at 4 µM | 1.2% of 56,000 active | AID 463;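 active = inhibition above the mean inhibition of all tested compounds plus 3 SD, cut at about 28% in these data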
# HTR1A agonist – activates the human 5-HT1a serotonin receptor; P08908; CHO 5-HT1a Ga15 NFAT-bla reporter, FRET ratio; 0% basal, 100% maximal reference agonist; 0.56% of 65,000 active; activation, % at 10 µM;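 active = activation above the screen-wide mean activation plus 3 SD, cut at about 19% in these data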
# Target sequence (P08908 whole entry, looked up): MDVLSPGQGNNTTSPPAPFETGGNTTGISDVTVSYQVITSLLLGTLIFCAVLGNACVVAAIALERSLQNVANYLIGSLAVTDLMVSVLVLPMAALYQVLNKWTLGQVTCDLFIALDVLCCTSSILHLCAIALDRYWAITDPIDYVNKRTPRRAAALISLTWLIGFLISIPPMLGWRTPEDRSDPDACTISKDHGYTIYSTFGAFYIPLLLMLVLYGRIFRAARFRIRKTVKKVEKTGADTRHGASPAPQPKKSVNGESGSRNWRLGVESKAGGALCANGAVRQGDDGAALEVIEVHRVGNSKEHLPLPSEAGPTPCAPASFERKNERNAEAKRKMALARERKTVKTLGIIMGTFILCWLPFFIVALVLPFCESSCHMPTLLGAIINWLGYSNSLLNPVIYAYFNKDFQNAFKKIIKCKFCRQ
# 5-HT1A blocker – 5-HT1a (human) receptor antagonism; AID 612; CHO 5-HT1a Ga15 NFAT-bla reporter, antagonist mode; 0.68% of 62,000 active; inhibition, % at 10 µM; P08908;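 active = inhibition above the mean of all tested compounds plus 3 SD, cut at about 43% in these data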;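 note: receptor stimulated by 5-CT agonist at 100 nM near EC80; beta-lactamase reporter measured by ratiometric fluorescence of a cleavable substrate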
# HTR1E antagonist – antagonists of human 5-HT1E serotonin receptor. P28566. CHO 5-HT1E Ga15 NFAT-bla reporter, FRET, antagonist. inhibition, % at 6 µM. 0.99% of 65,000 active. AID 571;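 active = inhibition above a set limit, the mean inhibition across every tested compound plus 3 SD, cut at about 29% in these data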;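 note: signal is the 460 over 535 nm emission ratio of beta-lactamase substrate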
# HEK293 NFkB inh – lowers PMA/ionomycin-induced NF-kB signal in HEK293 cells | HEK-293 NF-kB luciferase reporter, luminescence | inhibition, % at 3 µM | 0.21% of 62,000 active | AID 465;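 active = inhibition above the mean of all tested compounds plus 3 SD, cut at about 40% in these data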
#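 Reagent: PMA plus ionomycin mix as NF-kB-activating stimulus. Assay system: NF-kB luciferase reporter HEK-293 cells. Technique: luminescence from luciferase substrate reagent. Incubation: 1 h compound pre-incubation, 16 h PMA/ionomycin at 37 °C. Benchmarks: DMSO only as uninhibited control, 10 µM reference inhibitor as full inhibition. Repeats: tested once.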
# A number is an active result; . = inactive; / = no result shown. Compounds with a hit are over-represented: about 3.3% of the library has one in this group of screens.
SMILES,5HT1E ag,Jurkat viability,HTR1A agonist,5-HT1A blocker,HTR1E antagonist,HEK293 NFkB inh
O=C(O)CCNc1ccc2c(c1)OCCO2,.,.,.,.,.,.
CC(=O)c1ccc(N2CCN(C(=O)c3cc4c(=O)n(C)c5ccccc5c4n3C)CC2)cc1,.,.,.,.,.,.
C=CCNc1nc(-c2c(C)nc3sccn23)cs1,.,.,.,.,.,.
CC1(C)Cc2c(sc3c4nnnn4c4nnnn4c23)CO1,.,/,.,/,.,/
CCOC(=O)c1ccc(NC(=O)Cn2cccc2)cc1,26,.,.,.,.,.
Oc1c(CN2CCOCC2)cc(COCc2ccccc2)c2cccnc12,.,54,.,.,43,.
COc1ccccc1-c1cc(-c2cc(Cl)ccc2O)n[nH]1,.,/,.,/,.,/
NC(=O)c1c(NC(=O)c2cccs2)sc2c1CCCCCC2,11,.,.,.,.,.
Cc1nc2sccn2c1-c1csc(NCc2ccccc2)n1,.,67,.,.,.,.
N#Cc1nc(COc2ccc(Cl)cc2Cl)oc1N1CCOCC1,.,.,.,.,.,.
NC/C(=N\O)c1ccc(Cl)cc1Cl,13,.,.,.,.,.
CCC(=O)c1cc(F)c(N2CCN(S(=O)(=O)c3ccc(C)cc3)CC2)cc1C,.,.,.,.,.,.
CN(C)c1ccc(C(=O)c2ccc(N(C)C)c(N)c2)cc1N,.,60,.,.,.,.
Cn1c(=O)[nH]c(=O)c2[nH]c(N(Cc3ccccc3)Cc3ccccc3)nc21,.,.,.,.,29,.
CC(C)c1nc2sc3c(NCc4ccco4)ncnc3c2c2c1COC(C)(C)C2,.,/,.,.,56,.
CCOC(=O)N1CCC(n2c(=S)[nH]c3cc(OC)c(OC)cc3c2=O)CC1,.,/,.,.,.,.
O=c1cc(CN2CCN(C/C=C/c3ccccc3)CC2)c2cc(O)ccc2o1,.,.,.,44,.,.
CN(C)c1ccc(-c2noc(-c3ccccc3O)n2)cc1,.,.,.,.,.,.
CCCc1nc(N)c(C#N)c(-c2ccco2)c1CC,.,.,.,.,.,.
C=CCn1c(C(C)NC(=O)COC)nc2ccccc21 (centres undefined),.,.,.,.,.,.
CN(C)CCCN1c2ccccc2Sc2ccc(C(F)(F)F)cc21,12,/,.,/,.,/
Cc1[nH]n(CCC#N)c(=O)c1CC(=O)N1CCN(c2ccccc2)CC1,.,.,.,.,.,.
Cc1cc(C)c2cc(CN(CC3CCCO3)C(=O)NC3CCCCC3)c(=O)[nH]c2c1 (centres undefined),.,.,.,.,.,.
COC(=O)c1cc(N2C(=O)C3C(C2=O)C2(C)C=CC3(C)O2)ccc1Cl (centres undefined),.,.,.,.,.,.
O=C(Cn1nc(-c2ccc3c(c2)OCCO3)ccc1=O)Nc1ccc(N2CCOCC2)cc1,.,/,.,.,.,.
SMILES,5HT1E ag,Jurkat viability,HTR1A agonist,5-HT1A blocker,HTR1E antagonist,HEK293 NFkB inh
CCCCS(=O)(=O)/C=C\C=C/S(=O)(=O)CCCC,.,/,.,102,107,.
Cc1[nH]nc2c1C1(CCC3(CC1)OCCO3)C(C#N)=C(N)O2,.,.,.,.,.,.
COc1cccc(N2CCN(Cc3coc4c(Cl)cc(Cl)cc4c3=O)CC2)c1,31.9,.,.,.,.,.
Cc1nc(NCc2ccco2)c(C#N)c2c1COC(C)(C)C2,.,.,.,.,.,.
COc1ccc(NC(=O)c2cnc(C)cn2)c2ncccc12,.,62,.,.,.,.
O=C(Nc1nc(-c2cc(Cl)sc2Cl)cs1)c1cccs1,.,.,279,49,.,.
COc1ccc(-c2csc(N(CCCN(C)C)C(=O)c3cccs3)n2)cc1,.,.,.,.,.,.
COc1ccc(OC)c(CN2CCN(c3ccccc3OC)CC2)c1,.,.,.,52.7,.,.
CCN(CC)c1ccc(NC(=O)c2cc(OC)cc(OC)c2)c(C)c1,.,94,.,52,42,.
O=C(NC1(C(F)(F)F)NC(=O)N(C2CCCCC2)C1=O)c1cccs1 (centres undefined),.,.,.,.,.,.
CCOc1ccc(C2CC(=O)NC3=C2C(=O)CCC3)cc1 (centres undefined),.,.,.,.,.,.
COc1cc(S(=O)(=O)N2CCN(c3ccccc3F)CC2)ccc1Cl,.,.,20.9,.,.,.
O=C(CSc1nccn1-c1ccccc1)Nc1ccc2c(c1)OCO2,.,.,.,.,.,.
CC(C)c1ccc(NC(=O)C2CC(=O)N=C(N)S2)cc1 (centres undefined),.,.,.,.,.,.
O=C(O)c1c(-c2ccccc2)c2oc3ccccc3c2[nH]c1=O,.,.,.,.,.,.
CCOC(=O)C1=C(C)NC(=O)NC1c1ccc2c(c1)OCO2 (centres undefined),.,/,.,/,.,/
O=C(Nc1sc2c(c1C(=O)O)CCC2)c1cccs1,.,.,.,.,.,.
COc1cccc(N2CCN(c3ncnc4c3cnn4-c3ccc(C)cc3C)CC2)c1,.,.,.,48,69,.
COc1ccc(C(=O)OCCNC(=O)c2c(Cl)nc3ccccn23)cc1,.,.,.,.,35,.
CCC(NC(=O)Nc1nnc(C(F)(F)F)s1)(C(F)(F)F)C(F)(F)F,.,/,.,/,66,/
CN(C)CCN(Cc1ccccc1)c1ccccn1,.,/,.,/,.,/
COc1ccccc1C(=O)Nc1cc(-c2nn3c(C)nnc3s2)ccc1C,.,.,.,.,.,.
COc1ccc(C2C(C(=O)c3sc(C)nc3C)=C(O)C(=O)N2CCCn2ccnc2)cc1 (centres undefined),.,.,.,.,.,.
COC(=O)CSc1ncnc2c1sc1nc(-c3ccco3)c3c(c12)CC(C)(C)OC3,.,/,.,/,.,/
COc1ccc(C2N(c3ccc(F)cc3)C(=O)C3CCCN32)cc1 (centres undefined),.,.,.,.,88,.
CCCCn1c(SCC(=O)N2CCOCC2)nnc1-c1cccs1,.,.,.,.,.,.
CC(C)=CCC(C)(C)CNC(=O)NC1CCCCC1,.,/,.,/,99,/
COc1ccc(CC(=O)Nc2cccc(-c3nnc(-c4ccc(C)cc4)o3)c2)cc1OC,.,.,.,.,34,.
CCCOc1ccccc1C1CC(=O)NC2=C1C(=O)CCC2 (centres undefined),.,95,.,.,.,.
COc1ccccc1CCNC(=O)c1ccoc1C,.,.,.,.,.,.
